Key:
[1] = biological target: T1, Tyrosine-protein kinase JAK2 (Homo sapiens, UniProt O60674); test: Inhibition of N-terminal His-tagged human JAK2 catalytic domain (826 to 1132 resiudes) expressed in baculovirus expression system at 100 nM using FAM-labeled peptide as substrate preincubated for 10 mins followed by substrate addition measured after 1 hr in presence of ATP by mobility shift assay relative to control
In short: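 Single-concentration (100 nM) percent inhibition in the mobility-shift JAK2 assay. Enzyme was preincubated with compound for 10 min at room temperature in HEPES pH 7.5/Brij-35 buffer. FAM-peptide and ATP were then added and the reaction run for 1 h at 28 °C before EDTA stop. Inhibition = (max−conversion)/(max−min)×100. Each compound was tested at least twice and the values averaged.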

[2] = biological target: Receptor-type tyrosine-protein kinase FLT3 (Homo sapiens) (UniProt P36888); conditions: at 100 nM
HEL = test: Antiproliferative activity against human HEL cells assessed as growth inhibition after 72 hrs by CCK-8 assay; type: functional
In short: (§1)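 CCK-8 viability readout. Cells were cultured in RPMI 1640 with 10% FBS and 1% penicillin/streptomycin and seeded at 3000 (HEL), 5000 (MV4-11) or 3000 (HL60) cells/well. Increasing compound concentrations were applied for 72 h, then CCK-8 was added for a further 3 h and absorbance read at 450 nm. Inhibition = (1−A_sample/A_control)×100, normalized to DMSO controls. Value is the mean of three independent measurements, obtained by curve fitting.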

MV4-11 = test: Antiproliferative activity against human MV4-11 cells assessed as growth inhibition after 72 hrs by CCK-8 assay; type: functional; conditions: MV4-11, 72 h; in short: as §1
HL-60 = test: Antiproliferative activity against human HL60 cells assessed as growth inhibition after 72 hrs by CCK-8 assay; type: functional; conditions: HL-60, 72 h; in short: as §1
[3] = biological target: T1, Tyrosine-protein kinase JAK2; test: Inhibition of N-terminal His-tagged human JAK2 catalytic domain (826 to 1132 resiudes) expressed in baculovirus expression system using FAM-labeled peptide as substrate preincubated for 10 mins followed by substrate addition measured after 1 hr in presence of ATP by mobility shift assay
In short: (§2)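 Caliper mobility-shift assay with recombinant kinase in 50 mM HEPES pH 7.5, 0.0015% Brij-35. Compound was diluted from DMSO and preincubated with enzyme for 10 min at room temperature. FAM-labeled peptide plus ATP was then added and the reaction run for 1 h at 28 °C. It was stopped with an EDTA (50 mM) buffer. Conversion gave percent inhibition relative to max/min controls, and IC50 came from a four-parameter Hill fit. Duplicate wells were used.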

[4] = biological target: T2, Receptor-type tyrosine-protein kinase FLT3 (Homo sapiens, UniProt P36888); test: Inhibition of N-terminal GST-tagged human FLT3 cytoplasmic domain (564 to 993 residues) expressed in baculovirus expression system musing FAM-labeled peptide as substrate preincubated for 10 mins followed by substrate addition measured after 1 hr in presence of ATP by mobility shift assay; in short: as §2
T2 sequence (P36888 whole entry): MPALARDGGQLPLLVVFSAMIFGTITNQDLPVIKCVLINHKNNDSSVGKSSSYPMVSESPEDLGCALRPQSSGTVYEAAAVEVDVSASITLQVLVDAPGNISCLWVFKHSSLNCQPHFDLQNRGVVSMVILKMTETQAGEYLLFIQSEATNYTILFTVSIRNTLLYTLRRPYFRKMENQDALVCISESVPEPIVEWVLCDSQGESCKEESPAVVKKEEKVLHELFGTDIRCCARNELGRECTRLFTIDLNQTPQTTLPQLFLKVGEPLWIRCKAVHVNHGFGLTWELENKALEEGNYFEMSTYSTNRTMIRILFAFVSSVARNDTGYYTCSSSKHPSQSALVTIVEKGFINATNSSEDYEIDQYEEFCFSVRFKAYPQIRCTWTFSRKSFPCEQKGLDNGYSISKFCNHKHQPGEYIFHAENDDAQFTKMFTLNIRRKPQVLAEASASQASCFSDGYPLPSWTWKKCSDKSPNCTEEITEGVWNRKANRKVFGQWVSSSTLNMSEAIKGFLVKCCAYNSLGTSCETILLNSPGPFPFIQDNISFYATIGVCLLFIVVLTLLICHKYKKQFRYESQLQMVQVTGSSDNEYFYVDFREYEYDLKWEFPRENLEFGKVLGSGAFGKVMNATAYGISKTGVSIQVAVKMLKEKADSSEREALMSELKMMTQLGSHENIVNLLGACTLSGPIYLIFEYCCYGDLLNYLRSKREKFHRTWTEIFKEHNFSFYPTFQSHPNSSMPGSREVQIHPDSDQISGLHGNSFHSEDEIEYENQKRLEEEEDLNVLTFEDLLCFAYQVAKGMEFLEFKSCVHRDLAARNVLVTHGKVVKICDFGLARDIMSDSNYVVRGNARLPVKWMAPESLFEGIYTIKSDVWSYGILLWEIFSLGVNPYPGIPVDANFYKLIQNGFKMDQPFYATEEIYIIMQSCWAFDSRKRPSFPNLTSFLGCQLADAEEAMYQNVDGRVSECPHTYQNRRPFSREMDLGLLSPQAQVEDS

T1 sequence (O60674 whole entry, the tested form may be a part): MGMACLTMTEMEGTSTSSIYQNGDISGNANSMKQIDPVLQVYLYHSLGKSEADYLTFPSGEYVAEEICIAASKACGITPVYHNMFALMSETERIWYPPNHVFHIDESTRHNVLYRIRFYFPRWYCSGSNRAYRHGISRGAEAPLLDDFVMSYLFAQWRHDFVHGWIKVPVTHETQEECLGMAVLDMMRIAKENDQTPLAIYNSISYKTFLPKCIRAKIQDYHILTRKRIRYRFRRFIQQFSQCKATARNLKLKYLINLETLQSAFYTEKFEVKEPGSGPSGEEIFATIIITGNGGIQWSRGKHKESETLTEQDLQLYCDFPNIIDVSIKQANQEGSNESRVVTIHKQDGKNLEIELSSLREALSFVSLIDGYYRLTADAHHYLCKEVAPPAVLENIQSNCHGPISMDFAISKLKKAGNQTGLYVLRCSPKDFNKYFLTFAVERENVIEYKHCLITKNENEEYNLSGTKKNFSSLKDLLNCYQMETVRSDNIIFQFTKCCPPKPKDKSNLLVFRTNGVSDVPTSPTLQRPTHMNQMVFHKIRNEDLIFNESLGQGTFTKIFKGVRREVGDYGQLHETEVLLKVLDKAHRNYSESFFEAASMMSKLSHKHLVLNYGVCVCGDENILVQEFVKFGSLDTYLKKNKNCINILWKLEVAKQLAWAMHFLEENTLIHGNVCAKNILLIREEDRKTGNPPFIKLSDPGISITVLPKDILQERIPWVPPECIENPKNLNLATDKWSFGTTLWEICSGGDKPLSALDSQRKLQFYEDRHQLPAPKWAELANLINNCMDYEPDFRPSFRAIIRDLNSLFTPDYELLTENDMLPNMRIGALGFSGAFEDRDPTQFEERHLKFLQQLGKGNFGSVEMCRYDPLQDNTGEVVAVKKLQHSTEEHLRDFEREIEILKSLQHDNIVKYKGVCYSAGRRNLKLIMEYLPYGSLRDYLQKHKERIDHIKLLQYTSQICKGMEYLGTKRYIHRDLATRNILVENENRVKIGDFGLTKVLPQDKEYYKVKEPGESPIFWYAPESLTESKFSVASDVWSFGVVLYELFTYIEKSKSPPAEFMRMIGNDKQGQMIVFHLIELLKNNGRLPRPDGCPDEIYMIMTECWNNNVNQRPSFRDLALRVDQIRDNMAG

inhibition [1]	inhibition [2]	GI50 (MV4-11)	GI50 (HL-60)	IC50 [3]	IC50 [4]	Structure (SMILES)	GI50 (HEL)
94.7%	–	–	–	–	–	N#CCNC(=O)c1ccc(-c2ccnc(Nc3ccc(N4CCOCC4)cc3)n2)cc1	–
21.8%	15%	–	–	–	–	O=C(Nc1ccccc1C(F)(F)F)N1CCN(c2ccnc(Nc3ccc(N4CCOCC4)cc3)n2)CC1	–
9.5%	12.5%	–	–	–	–	NC(=O)c1ccccc1NC(=O)N1CCN(c2ccnc(Nc3ccc(N4CCOCC4)cc3)n2)CC1	–
2%	3.3%	–	–	–	–	CC(=O)c1cccc(NC(=O)N2CCN(c3ccnc(Nc4ccc(N5CCOCC5)cc4)n3)CC2)c1	–
84%	85%	–	–	–	–	CN1CCN(c2ccc(Nc3nccc(N4CCN(C(=O)Nc5ccc(C(N)=O)cc5)CC4)n3)cc2)CC1	> 50 µM
75.8%	53.9%	–	–	–	–	CS(=O)(=O)c1ccc(NC(=O)N2CCN(c3ccnc(Nc4ccc(N5CCOCC5)cc4)n3)CC2)cc1	–
53.3%	27.4%	–	–	–	–	CCc1ccc(NC(=O)N2CCN(c3ccnc(Nc4ccc(N5CCOCC5)cc4)n3)CC2)cc1	–
48.7%	21.7%	–	–	–	–	COc1ccc(NC(=O)N2CCN(c3ccnc(Nc4ccc(N5CCOCC5)cc4)n3)CC2)cc1	–
41.2%	0%	–	–	–	–	CCN(CC)c1ccc(NC(=O)N2CCN(c3ccnc(Nc4ccc(N5CCOCC5)cc4)n3)CC2)cc1	–
61.7%	70.6%	–	–	–	–	CC(=O)c1ccc(NC(=O)N2CCN(c3ccnc(Nc4ccc(OCCN5CCOCC5)cc4)n3)CC2)cc1	8.9 µM
53%	54%	–	–	–	–	CC(=O)c1ccc(NC(=O)N2CCN(c3ccnc(Nc4ccc(N5CCC(C)CC5)cc4)n3)CC2)cc1	26.4 µM
92%	–	1.6 µM	1.4 µM	–	–	C1=N/C2=N/c3ccc(OCCN4CCCC4)c(c3)COC/C=C/COCc3cccc(c3)C(=C1)N2 [PACRITINIB]	1.1 µM
79.3%	84.4%	–	–	–	–	O=C(Nc1ccc([N+](=O)[O-])cc1)N1CCN(c2ccnc(Nc3ccc(N4CCOCC4)cc3)n2)CC1	–
40.6%	33.1%	–	–	–	–	COC(=O)CNC(=O)c1ccc(NC(=O)N2CCN(c3ccnc(Nc4ccc(N5CCOCC5)cc4)n3)CC2)cc1	–
76%	86%	–	–	–	–	CN1CCN(c2ccc(Nc3nccc(N4CCN(C(=O)Nc5ccc(S(N)(=O)=O)cc5)CC4)n3)cc2)CC1	> 50 µM
86%	79.7%	> 50 µM	> 50 µM	0.0093 µM	0.03 µM	NS(=O)(=O)c1ccc(NC(=O)N2CCN(c3ccnc(Nc4ccc(N5CCOCC5)cc4)n3)CC2)cc1	> 50 µM
73.9%	77.6%	17.8 µM	> 50 µM	0.0298 µM	0.04 µM	CC(=O)c1ccc(NC(=O)N2CCN(c3ccnc(Nc4ccc(N5CCSCC5)cc4)n3)CC2)cc1	4.7 µM
54.8%	27.8%	–	–	–	–	O=C(Nc1ccc(F)cc1)N1CCN(c2ccnc(Nc3ccc(N4CCOCC4)cc3)n2)CC1	–

inhibition [1]	inhibition [2]	GI50 (MV4-11)	GI50 (HL-60)	IC50 [3]	IC50 [4]	Structure (SMILES)	GI50 (HEL)
53.7%	27.8%	–	–	–	–	O=C(Nc1ccccc1)N1CCN(c2ccnc(Nc3ccc(N4CCOCC4)cc3)n2)CC1	–
35.2%	36.5%	–	–	–	–	O=C(Nc1ccc(C(F)(F)F)cc1)N1CCN(c2ccnc(Nc3ccc(N4CCOCC4)cc3)n2)CC1	–
74%	39.8%	–	–	–	–	NC(=O)c1cccc(NC(=O)N2CCN(c3ccnc(Nc4ccc(N5CCOCC5)cc4)n3)CC2)c1	–
59%	82%	–	–	–	–	NS(=O)(=O)c1ccc(NC(=O)N2CCN(c3ccnc(Nc4ccc(OCCN5CCCC5)cc4)n3)CC2)cc1	> 50 µM
20%	17.2%	–	–	–	–	O=C(Nc1ccc(C(=O)N2CCOCC2)cc1)N1CCN(c2ccnc(Nc3ccc(N4CCOCC4)cc3)n2)CC1	–
60.9%	70.9%	–	–	–	–	CC(=O)c1ccc(NC(=O)N2CCN(c3ccnc(Nc4ccc(OCCCN5CCOCC5)cc4)n3)CC2)cc1	10.7 µM
8.1%	15.9%	–	–	–	–	N#Cc1cccc(NC(=O)N2CCN(c3ccnc(Nc4ccc(N5CCOCC5)cc4)n3)CC2)c1	–
53%	74%	–	–	–	–	NC(=O)c1ccc(NC(=O)N2CCN(c3ccnc(Nc4ccc(OCCN5CCCC5)cc4)n3)CC2)cc1	> 50 µM
80.8%	87.5%	32 µM	46.4 µM	0.0138 µM	0.012 µM	CC(=O)c1ccc(NC(=O)N2CCN(c3ccnc(Nc4ccc(N5CCN(C)CC5)cc4)n3)CC2)cc1	14.1 µM
68.1%	35.8%	–	–	–	–	CNC(=O)c1ccc(NC(=O)N2CCN(c3ccnc(Nc4ccc(N5CCOCC5)cc4)n3)CC2)cc1	–
45%	69%	–	–	–	–	CC(=O)c1ccc(NC(=O)N2CCN(c3ccnc(Nc4ccc(OCCN5CCCC5)cc4)n3)CC2)cc1	30.3 µM
78%	70.8%	–	–	–	–	N#Cc1ccc(NC(=O)N2CCN(c3ccnc(Nc4ccc(N5CCOCC5)cc4)n3)CC2)cc1	–
35.2%	36.5%	–	–	–	–	O=C(Nc1cccc(C(F)(F)F)c1)N1CCN(c2ccnc(Nc3ccc(N4CCOCC4)cc3)n2)CC1	–
18.9%	13.8%	–	–	–	–	CC(=O)c1ccccc1NC(=O)N1CCN(c2ccnc(Nc3ccc(N4CCOCC4)cc3)n2)CC1	–
86.3%	81.1%	> 50 µM	> 50 µM	0.011 µM	0.021 µM	NC(=O)c1ccc(NC(=O)N2CCN(c3ccnc(Nc4ccc(N5CCOCC5)cc4)n3)CC2)cc1	> 50 µM
60.7%	83.2%	11 µM	29.4 µM	0.065 µM	0.013 µM	CC(=O)c1ccc(NC(=O)N2CCN(c3ccnc(Nc4ccc(OCCCN5CCCC5)cc4)n3)CC2)cc1	3.3 µM
11.1%	22.9%	–	–	–	–	CC(C)Oc1ccc(NC(=O)N2CCN(c3ccnc(Nc4ccc(N5CCOCC5)cc4)n3)CC2)cc1	–
64.4%	62.8%	–	–	–	–	COC(=O)c1ccc(NC(=O)N2CCN(c3ccnc(Nc4ccc(N5CCOCC5)cc4)n3)CC2)cc1	–
